Measured values reported in ChEMBL document CHEMBL4402611, “Phenyl(thio)phosphon(amid)ate Benzenesulfonamides as Potent and Selective Inhibitors of Human Carbonic Anhydrases II and VII Counteract Allodynia in a Mouse Model of Oxaliplatin-Induced Neuropathy” (J Med Chem, 2020).
Calls of active or inactive are those of the source.

How the values were obtained:
Carbonic anhydrase 1 = Carbonic anhydrase 1 (Homo sapiens, UniProt P00915); experiment: Inhibition of human recombinant carbonic anhydrase 1 preincubated with enzyme for 1 hr prior to testing by phenol red-based stopped-flow CO2 hydration assay
Carbonic anhydrase 1, sequence (P00915 whole entry): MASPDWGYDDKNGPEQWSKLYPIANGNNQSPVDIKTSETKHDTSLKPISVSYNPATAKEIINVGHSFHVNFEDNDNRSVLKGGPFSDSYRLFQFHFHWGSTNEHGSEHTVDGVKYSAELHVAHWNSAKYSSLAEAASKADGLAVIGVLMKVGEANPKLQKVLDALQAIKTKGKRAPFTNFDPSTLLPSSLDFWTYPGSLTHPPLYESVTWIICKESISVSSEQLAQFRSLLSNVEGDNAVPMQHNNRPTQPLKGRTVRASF

[1] = target: Carbonic anhydrase 5A, mitochondrial (Homo sapiens, UniProt P35218); experiment: Inhibition of human recombinant carbonic anhydrase 5A preincubated with enzyme for 1 hr prior to testing by phenol red-based stopped-flow CO2 hydration assay
Carbonic anhydrase 5A, mitochondrial, sequence (P35218 whole entry): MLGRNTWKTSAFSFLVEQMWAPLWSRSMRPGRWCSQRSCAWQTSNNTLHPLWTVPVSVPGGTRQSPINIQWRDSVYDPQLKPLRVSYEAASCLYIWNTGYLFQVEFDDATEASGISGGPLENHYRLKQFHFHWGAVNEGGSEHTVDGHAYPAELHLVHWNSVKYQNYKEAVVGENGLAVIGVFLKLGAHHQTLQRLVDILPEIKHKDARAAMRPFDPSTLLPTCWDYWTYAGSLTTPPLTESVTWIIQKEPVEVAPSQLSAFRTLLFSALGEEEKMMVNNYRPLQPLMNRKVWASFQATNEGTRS

[2] = Stability of compound in PBS buffer measured up to 120 mins by LC-MS/MS analysis; format: physicochemical; conditions: 2 h
How it was run: (§1)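 Analyte (1 μM final) incubated at 37 °C in PBS, 10 mM HCl (pH 2) or human plasma. Sampling at 0, 30, 60 and 120 min, each in triplicate. Samples were quenched with acetonitrile containing verapamil internal standard, centrifuged and diluted. Read-out was LC–MS/MS with positive ESI and MRM on a PFP column.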

Carbonic anhydrase 9 = Carbonic anhydrase 9 (Homo sapiens, UniProt Q16790); experiment: Inhibition of human recombinant carbonic anhydrase 9 preincubated with enzyme for 1 hr prior to testing by phenol red-based stopped-flow CO2 hydration assay; format: single protein
Carbonic anhydrase 4 = Carbonic anhydrase 4 (Homo sapiens, UniProt P22748); experiment: Inhibition of human recombinant carbonic anhydrase 4 preincubated with enzyme for 1 hr prior to testing by phenol red-based stopped-flow CO2 hydration assay
Carbonic anhydrase 4, sequence (P22748 whole entry): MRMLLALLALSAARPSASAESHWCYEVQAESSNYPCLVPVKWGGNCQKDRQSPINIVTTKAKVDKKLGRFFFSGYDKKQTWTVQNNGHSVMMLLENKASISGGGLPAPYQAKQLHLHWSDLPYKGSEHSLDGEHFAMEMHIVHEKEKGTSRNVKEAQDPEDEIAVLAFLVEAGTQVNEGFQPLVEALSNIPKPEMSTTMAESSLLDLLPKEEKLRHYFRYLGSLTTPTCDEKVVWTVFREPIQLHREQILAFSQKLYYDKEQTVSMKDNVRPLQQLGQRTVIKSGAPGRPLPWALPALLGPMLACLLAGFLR

Carbonic anhydrase 2 = Carbonic anhydrase 2 (Homo sapiens, UniProt P00918); experiment: Inhibition of human recombinant carbonic anhydrase 2 preincubated with enzyme for 1 hr prior to testing by phenol red-based stopped-flow CO2 hydration assay
[3] = Stability of compound in aqueous HCl solution at pH 2 measured up to 120 mins by LC-MS/MS analysis; format: physicochemical; conditions: buffer, pH 2, 2 h; how it was run: as §1
[4] = Stability of compound in human plasma measured up to 120 mins by LC-MS/MS analysis; format: ADME, cell-free; conditions: 2 h; how it was run: as §1
[5] = target: Carbonic anhydrase 5B, mitochondrial (Homo sapiens, UniProt Q9Y2D0); experiment: Inhibition of human recombinant carbonic anhydrase 5B preincubated with enzyme for 1 hr prior to testing by phenol red-based stopped-flow CO2 hydration assay
Carbonic anhydrase 5B, mitochondrial, sequence (Q9Y2D0 whole entry): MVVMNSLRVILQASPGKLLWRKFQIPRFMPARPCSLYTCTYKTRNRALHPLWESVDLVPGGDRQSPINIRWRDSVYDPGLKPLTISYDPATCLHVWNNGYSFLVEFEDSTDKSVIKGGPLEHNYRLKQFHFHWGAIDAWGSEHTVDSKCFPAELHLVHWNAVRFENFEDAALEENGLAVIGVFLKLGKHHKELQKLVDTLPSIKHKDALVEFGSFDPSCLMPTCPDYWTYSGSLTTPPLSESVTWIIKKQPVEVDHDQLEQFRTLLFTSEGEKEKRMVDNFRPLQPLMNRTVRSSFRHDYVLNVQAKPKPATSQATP

Mus musculus [6] = experiment: Antinociceptive activity in CD-1 albino mouse model of oxaliplatin-induced neuropathic pain assessed as decrease in pain-related behaviour measured as licking latency at 10 to 100 mg/kg, po treated on day 15 post oxaliplatin treatment and measured after 15 to 30 mins post dose by cold plate test; format: functional, organism-based
How it was run: (§2)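 Male CD-1 mice (22–25 g) given oxaliplatin 2.4 mg kg–1 i.p. in 5% glucose on days 1–2, 5–9 and 12–14 (10 injections). On day 15, compounds were suspended in 1% CMC and given once orally. Cold plate held at 4 °C; latency to first hind-paw licking recorded, 30 s cutoff. Readings taken before dosing and at 15, 30, 45 and 60 min after. 12 mice per group over two sets, observers blinded.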

Carbonic anhydrase 12 = Carbonic anhydrase 12 (Homo sapiens, UniProt O43570); experiment: Inhibition of human recombinant carbonic anhydrase 12 preincubated with enzyme for 1 hr prior to testing by phenol red-based stopped-flow CO2 hydration assay
Carbonic anhydrase 12, sequence (O43570 whole entry): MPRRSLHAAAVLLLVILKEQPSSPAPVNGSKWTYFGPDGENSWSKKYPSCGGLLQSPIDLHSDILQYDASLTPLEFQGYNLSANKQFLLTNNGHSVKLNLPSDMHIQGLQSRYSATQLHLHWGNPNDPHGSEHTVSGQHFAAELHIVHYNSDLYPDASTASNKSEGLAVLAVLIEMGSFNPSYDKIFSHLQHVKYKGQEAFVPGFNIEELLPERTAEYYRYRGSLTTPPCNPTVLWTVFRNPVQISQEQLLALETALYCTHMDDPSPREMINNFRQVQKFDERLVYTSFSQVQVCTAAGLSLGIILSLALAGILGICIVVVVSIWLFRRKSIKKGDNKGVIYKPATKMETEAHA

Carbonic anhydrase 7 = Carbonic anhydrase 7 (Homo sapiens, UniProt P43166); experiment: Inhibition of human recombinant carbonic anhydrase 7 preincubated with enzyme for 1 hr prior to testing by phenol red-based stopped-flow CO2 hydration assay
Carbonic anhydrase 7, sequence (P43166 whole entry): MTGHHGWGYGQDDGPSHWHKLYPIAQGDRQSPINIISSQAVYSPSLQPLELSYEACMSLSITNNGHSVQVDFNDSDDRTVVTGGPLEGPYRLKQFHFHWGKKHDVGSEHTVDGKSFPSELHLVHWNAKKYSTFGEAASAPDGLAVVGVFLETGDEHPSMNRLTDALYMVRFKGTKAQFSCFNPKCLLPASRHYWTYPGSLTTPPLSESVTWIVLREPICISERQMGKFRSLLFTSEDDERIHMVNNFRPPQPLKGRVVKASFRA

Mus musculus [7] = experiment: Antinociceptive activity in CD-1 albino mouse model of oxaliplatin-induced neuropathic pain assessed as decrease in pain-related behaviour measured as licking latency at 50 mg/kg, po treated on day 15 post oxaliplatin treatment and measured after 15 to 45 mins post dose by cold plate test; format: functional, organism-based; how it was run: as §2
Mus musculus [8] = experiment: Antinociceptive activity in CD-1 albino mouse model of oxaliplatin-induced neuropathic pain assessed as decrease in pain-related behaviour measured as licking latency at 100 mg/kg, po treated on day 15 post oxaliplatin treatment and measured after 30 to 45 mins post dose by cold plate test; format: functional, organism-based; how it was run: as §2
Mus musculus [9] = experiment: Antinociceptive activity in orally dosed CD-1 albino mouse model of oxaliplatin-induced neuropathic pain assessed as decrease in pain-related behaviour measured as licking latency treated on day 15 post oxaliplatin treatment and measured after 15 to 60 mins post dose by cold plate test; format: functional, organism-based; how it was run: as §2
[10] = Solubility of compound in water; format: physicochemical; conditions: buffer
Mus musculus [11] = experiment: (§3) Antinociceptive activity in CD-1 albino mouse model of oxaliplatin-induced neuropathic pain assessed as decrease in pain-related behaviour measured as licking latency at 100 mg/kg, po treated on day 15 post oxaliplatin treatment and measured after 30 mins post dose by cold plate test; format: functional, organism-based; how it was run: as §2
Mus musculus [12] = experiment: as §3, with “15” for “30”, “test (reference value: 18.1 +/- 0.3 sec)” for “test”; format: functional
[13] = Stability of compound in aqueous HCl solution assessed as half life at pH 2 measured up to 120 mins by LC-MS/MS analysis; format: physicochemical; conditions: buffer, pH 2, 2 h
How it was run: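 Analyte (1 μM final) incubated at 37 °C in 10 mM aqueous HCl (pH 2), sampled in triplicate at 0, 30, 60 and 120 min. Quenched with acetonitrile containing verapamil internal standard, then quantified by LC–MS/MS with positive-ion MRM. Half-life taken from the degradation profile.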

Mus musculus [14] = experiment: Antinociceptive activity in orally dosed CD-1 albino mouse model of oxaliplatin-induced neuropathic pain assessed as decrease in pain-related behaviour measured as licking latency treated on day 15 post oxaliplatin treatment and measured upto 45 mins post dose by cold plate test; format: functional, organism-based; how it was run: as §2

Row | SMILES | Ki (Carbonic anhydrase 1) | Ki [1] | Stability [2] | Ki (Carbonic anhydrase 9) | Ki (Carbonic anhydrase 4) | Ki (Carbonic anhydrase 2) | Stability [3] | Stability [4] | Ki [5] | Activity (Mus musculus [6]) | Ki (Carbonic anhydrase 12) | Ki (Carbonic anhydrase 7) | Activity (Mus musculus [7]) | Activity (Mus musculus [8]) | Activity (Mus musculus [9]) | solubility [10] | Activity (Mus musculus [11]) | Time (Mus musculus [12]) | Stability [13] | Activity (Mus musculus [14])
1 | NS(=O)(=O)c1ccc(OP(=O)(Nc2ccccc2)c2ccccc2)cc1 (racemic) | 818 nM | 185 nM | Stable | 19.6 nM | 860 nM | 2.4 nM | Stable | Stable | 24 nM | Active | 20.9 nM | 5.5 nM | – | – | – | – | – | – | – | –
2 | C#CCO[P@@](=O)(Oc1ccc(S(N)(=O)=O)cc1)c1ccccc1 | 365 nM | 66.5 nM | – | – | 1980 nM | 56.4 nM | – | – | 66.1 nM | – | 49.2 nM | 71.3 nM | inactive | – | – | – | – | – | – | –
3 | C#CCOP(=O)(Oc1ccc(S(N)(=O)=O)cc1)c1ccccc1 (racemic) | 415 nM | 82.1 nM | Stable | – | 1320 nM | 3.6 nM | Stable | Stable | 38.4 nM | – | 26.7 nM | 12.2 nM | – | Active | Dose-dependent effect | – | – | – | – | –
4 | NS(=O)(=O)c1ccc(OP(=O)(c2ccccc2)N2CCOCC2)cc1 (racemic) | 318 nM | 43.9 nM | – | 11.1 nM | 120 nM | 7.9 nM | – | – | 27.4 nM | – | 27.6 nM | 30.5 nM | – | – | – | – | – | – | – | –
5 | NS(=O)(=O)c1ccc(OP(=O)(Sc2ccccc2)c2ccccc2)cc1 (racemic) | 1630 nM | 382 nM | – | 6.6 nM | 2630 nM | 34.9 nM | – | – | 28.7 nM | – | 39.2 nM | 15.7 nM | – | – | – | – | – | – | – | –
6 | CCN(CC)P(=O)(Oc1ccc(S(N)(=O)=O)cc1)c1ccccc1 (racemic) | 521 nM | 107 nM | – | 19.5 nM | 371 nM | 17.5 nM | – | – | 49.1 nM | – | 46.8 nM | 13.5 nM | – | – | – | – | – | – | – | –
7 | COP(=O)(Oc1ccc(S(N)(=O)=O)cc1)c1ccccc1 (racemic) | 495 nM | 51.7 nM | – | 16.2 nM | 259 nM | 11.4 nM | – | – | 24.3 nM | – | 47.2 nM | 36 nM | – | – | – | – | – | – | – | –
8 | CCCNP(=O)(Oc1ccc(S(N)(=O)=O)cc1)c1ccccc1 (racemic) | 759 nM | 85.2 nM | – | 3.2 nM | 1520 nM | 26.2 nM | – | – | 33.7 nM | – | 17.3 nM | 20.8 nM | – | – | – | – | – | – | – | –
9 | NP(=O)(Oc1ccc(S(N)(=O)=O)cc1)c1ccccc1 (racemic) | 195 nM | 41.3 nM | – | 20.9 nM | 292 nM | 17.9 nM | – | – | 12.6 nM | – | 15.4 nM | 18.9 nM | – | – | – | – | – | – | – | –
10 | NS(=O)(=O)c1ccc(OP(=O)(Oc2ccc(S(N)(=O)=O)cc2)c2ccccc2)cc1 | 671 nM | 284 nM | Stable | 19.7 nM | 360 nM | 3.2 nM | Stable | Stable | 15 nM | – | 16.9 nM | 7.7 nM | – | – | – | Insoluble | Active | – | – | –
11 | CC(=O)Nc1nnc(S(N)(=O)=O)s1 [ACETAZOLAMIDE] | – | – | – | – | – | – | – | – | – | – | – | – | – | – | – | – | – | 15.8 s | – | –
12 | CN1CCN(P(=O)(Oc2ccc(S(N)(=O)=O)cc2)c2ccccc2)CC1 (racemic) | 391 nM | 164 nM | Stable | 61.9 nM | 76.9 nM | 9.1 nM | Stable | Stable | 47.3 nM | Active | 25.3 nM | 17 nM | – | – | – | Soluble | – | – | – | –
13 | COCCOP(=O)(Oc1ccc(S(N)(=O)=O)cc1)c1ccccc1 (racemic) | 780 nM | 59.3 nM | – | 12.1 nM | 1640 nM | 28.5 nM | – | – | 67.2 nM | – | 35.7 nM | 25 nM | – | – | – | – | – | – | – | –
14 | CCSP(=O)(Oc1ccc(S(N)(=O)=O)cc1)c1ccccc1 (racemic) | 727 nM | 94.3 nM | – | 27 nM | 1390 nM | 30.2 nM | – | – | 96.7 nM | – | 34.1 nM | 41.5 nM | – | – | – | – | – | – | – | –
15 | CCCCCCCCCCCCSP(=O)(Oc1ccc(S(N)(=O)=O)cc1)c1ccccc1 (racemic) | 8350 nM | 642 nM | – | 51.2 nM | 4160 nM | 234 nM | – | – | 225 nM | – | 47.8 nM | 101 nM | – | – | – | – | – | – | – | –
16 | NS(=O)(=O)c1ccc(OP(=O)(Oc2ccccc2)c2ccccc2)cc1 (racemic) | 971 nM | 470 nM | – | 13.2 nM | 2620 nM | 15.2 nM | – | – | 22.7 nM | – | 24.6 nM | 31.4 nM | – | – | – | – | – | – | – | –
17 | NS(=O)(=O)c1ccc(OP(=O)(O)c2ccccc2)cc1 | 197 nM | 76.3 nM | – | 26.1 nM | 220 nM | 37.9 nM | – | – | 52.8 nM | – | 30.8 nM | 16.1 nM | – | – | – | – | – | – | – | –
18 | NS(=O)(=O)c1ccc(OP(=O)(SCc2ccccc2)c2ccccc2)cc1 (racemic) | 3260 nM | 151 nM | – | 25 nM | 4460 nM | 64.8 nM | – | – | 58.4 nM | – | 21.3 nM | 75.5 nM | – | – | – | – | – | – | – | –
19 | NS(=O)(=O)c1ccc(OP(=O)(c2ccccc2)N2CCCC2)cc1 (racemic) | 242 nM | 78.3 nM | Stable | 28.9 nM | 308 nM | 1.7 nM | – | Stable | 25.6 nM | – | 58.1 nM | 9.3 nM | – | – | – | – | – | – | Unstable | –
20 | CCOP(=O)(Oc1ccc(S(N)(=O)=O)cc1)c1ccccc1 (racemic) | 398 nM | 143 nM | – | 18.7 nM | 425 nM | 36.6 nM | – | – | 40.1 nM | – | 22.4 nM | 38.2 nM | – | – | – | – | – | – | – | –
21 | NS(=O)(=O)c1ccc(OP(=O)(NCc2ccccc2)c2ccccc2)cc1 (racemic) | 1710 nM | 59.1 nM | – | 2.6 nM | 644 nM | 52.9 nM | – | – | 68.7 nM | – | 19.7 nM | 15.4 nM | – | – | – | – | – | – | – | –
22 | CC(C)OP(=O)(Oc1ccc(S(N)(=O)=O)cc1)c1ccccc1 (racemic) | 308 nM | 101 nM | Stable | 17.5 nM | 1200 nM | 12.8 nM | Stable | Stable | 19.8 nM | – | 42 nM | 6.2 nM | – | – | – | – | – | – | – | Dose-dependent effect
23 | C#CCO[P@](=O)(Oc1ccc(S(N)(=O)=O)cc1)c1ccccc1 | 564 nM | 108 nM | – | – | 746 nM | 0.78 nM | – | – | 19.2 nM | – | 17.3 nM | 1.1 nM | Active | – | – | – | – | – | – | –
